{"source": "paper PMC2999657", "about": "(Biochemistry, 2010)", "key": {"[1]": {"assay": "Spontaneous hydrolysis in neutral aqueous buffer", "assay_type": "physicochemical", "details": "pH 7.5, 25 °C", "outline": "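Test compounds were diluted from concentrated acetonitrile stocks to ≤5% acetonitrile in 20 mM MOPS, pH 7.5, at 25 °C, and their hydrolysis without enzyme was followed by UV-vis. Full progress curves were fit to a pseudo-first-order equation by nonlinear least squares, and triplicate rate constants were averaged. The clavulanic acid reference (85 μM) was run in 25 mM MOPS, pH 7.5, at 25 °C, read at 260 nm.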"}, "[2]": {"biological_target": "class D OXA-1 β-lactamase (Escherichia coli, UniProt P13661)", "sequence (P13661 26-276)": "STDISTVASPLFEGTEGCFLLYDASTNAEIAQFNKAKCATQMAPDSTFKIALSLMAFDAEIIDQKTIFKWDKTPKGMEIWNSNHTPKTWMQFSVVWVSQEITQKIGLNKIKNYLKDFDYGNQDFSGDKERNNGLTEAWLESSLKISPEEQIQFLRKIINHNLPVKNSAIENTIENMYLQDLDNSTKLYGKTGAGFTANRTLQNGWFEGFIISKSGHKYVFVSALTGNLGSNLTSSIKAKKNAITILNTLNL", "assay": "OXA-1 β-lactamase hydrolysis and inhibition", "assay_type": "biochemical"}, "[3]": {"biological_target": "Streptomyces R61 DD-peptidase (Streptomyces sp., UniProt P15555)", "sequence (P15555 32-406)": "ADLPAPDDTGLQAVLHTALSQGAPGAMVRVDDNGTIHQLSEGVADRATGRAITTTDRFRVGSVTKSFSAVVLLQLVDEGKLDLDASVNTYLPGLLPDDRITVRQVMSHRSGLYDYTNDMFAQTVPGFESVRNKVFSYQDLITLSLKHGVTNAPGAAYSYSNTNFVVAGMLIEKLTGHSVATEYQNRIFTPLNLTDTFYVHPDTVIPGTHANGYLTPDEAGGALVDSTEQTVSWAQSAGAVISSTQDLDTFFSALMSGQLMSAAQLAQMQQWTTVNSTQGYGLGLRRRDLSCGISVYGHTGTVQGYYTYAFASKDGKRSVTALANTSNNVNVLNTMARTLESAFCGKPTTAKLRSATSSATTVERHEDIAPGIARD", "assay": "Hydrolysis in the presence of R61 DD-peptidase", "assay_type": "biochemical", "details": "enzyme 0.5 μM"}, "[4]": {"biological_target": "T1, P99 β-lactamase (Enterobacter cloacae, UniProt P05364)", "T1 sequence (P05364 21-381)": "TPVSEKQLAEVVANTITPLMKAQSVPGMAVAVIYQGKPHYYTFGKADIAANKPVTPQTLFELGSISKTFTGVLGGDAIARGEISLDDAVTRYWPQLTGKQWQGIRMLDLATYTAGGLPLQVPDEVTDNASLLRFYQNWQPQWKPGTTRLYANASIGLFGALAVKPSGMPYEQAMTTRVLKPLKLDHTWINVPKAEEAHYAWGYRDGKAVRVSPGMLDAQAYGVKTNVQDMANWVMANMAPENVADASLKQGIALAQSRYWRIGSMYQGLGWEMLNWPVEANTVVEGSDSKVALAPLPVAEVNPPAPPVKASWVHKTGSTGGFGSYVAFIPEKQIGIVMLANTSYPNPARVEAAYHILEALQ", "assay_type": "biochemical", "details": "pH range 6.0–9.5, 25 °C, ionic strength 1.0"}, "[5]": {"assay": "pKa determination by spectrophotometric titration", "assay_type": "physicochemical", "details": "spectrophotometric titration at 233 nm, 25 °C, ionic strength 1.0"}, "[6]": {"biological_target": "Actinomadura R39 DD-peptidase (Actinomadura sp., UniProt P39045)", "sequence (P39045 50-538)": "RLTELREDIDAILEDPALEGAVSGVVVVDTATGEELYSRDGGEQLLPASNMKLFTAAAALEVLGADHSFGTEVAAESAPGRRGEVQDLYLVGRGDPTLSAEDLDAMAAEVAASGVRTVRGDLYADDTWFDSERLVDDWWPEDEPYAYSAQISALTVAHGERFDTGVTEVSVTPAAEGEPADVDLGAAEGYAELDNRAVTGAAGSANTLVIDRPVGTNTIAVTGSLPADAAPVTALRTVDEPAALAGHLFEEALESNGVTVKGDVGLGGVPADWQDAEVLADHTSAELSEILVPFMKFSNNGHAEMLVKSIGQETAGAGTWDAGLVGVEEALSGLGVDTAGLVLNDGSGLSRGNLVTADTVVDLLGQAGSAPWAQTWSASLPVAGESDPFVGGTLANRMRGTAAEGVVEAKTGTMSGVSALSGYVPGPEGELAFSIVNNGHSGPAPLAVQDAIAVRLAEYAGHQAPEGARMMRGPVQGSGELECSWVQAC", "assay": "Hydrolysis in the presence of R39 DD-peptidase", "assay_type": "biochemical"}, "[7]": {"biological_target": "class C P99 β-lactamase (Enterobacter cloacae, UniProt P05364)", "sequence (P05364 21-381)": "as the sequence (P05364 21-381) above", "assay_type": "biochemical", "details": "steady state turnover by P99 β-lactamase, 20 mM MOPS pH 7.5, 25 °C"}, "[8]": {"biological_target": "class C ampC β-lactamase (Escherichia coli, UniProt P00811)", "sequence (P00811 20-377)": "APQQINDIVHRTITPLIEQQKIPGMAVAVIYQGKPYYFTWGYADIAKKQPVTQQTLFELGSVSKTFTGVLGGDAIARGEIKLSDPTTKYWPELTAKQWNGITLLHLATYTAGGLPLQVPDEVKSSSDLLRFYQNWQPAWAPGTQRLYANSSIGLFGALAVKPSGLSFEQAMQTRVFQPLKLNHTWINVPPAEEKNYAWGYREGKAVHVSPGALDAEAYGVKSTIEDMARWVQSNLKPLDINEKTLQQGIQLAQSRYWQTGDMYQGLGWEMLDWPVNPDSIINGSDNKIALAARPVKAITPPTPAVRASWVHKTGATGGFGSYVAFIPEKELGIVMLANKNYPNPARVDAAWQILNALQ", "assay": "ampC β-lactamase substrate activity", "assay_type": "biochemical"}, "[9]": {"details": "in dioxane/water; cited from earlier work"}, "[10]": {"biological_target": "T1, P99 β-lactamase", "assay": "P99 β-lactamase activity with time after incubation with compound", "assay_type": "biochemical", "details": "enzyme 0.25 μM, compound 100 μM"}}, "data": [{"molecule": "O=C(NOC(=O)C(O)Cc1ccccc1)OCc1ccccc1", "note": "(stereo not shown) [Compound 7, N-(Benzyloxycarbonyl)-O-(2-hydroxy-3-phenylpropanoyl)hydroxylamine]", "values": [{"measurement": "ksp, rate constant of spontaneous hydrolysis", "setting": "[1]; 20 mM MOPS", "result": "(8.2 ± 0.8) × 10^−5 s^−1"}, {"measurement": "fast reversible or slow inhibition of the OXA-1 enzyme", "setting": "[2]", "result": "no significant fast reversible or slow inhibition"}, {"measurement": "hydrolysis catalyzed by OXA-1", "setting": "[2]; 20 mM MOPS, 50 mM NaHCO3, 0.1 % gelatin, pH 7.5", "result": "did not catalyze hydrolysis"}, {"measurement": "substrate activity with R61 DD-peptidase", "setting": "[3]", "result": "not substrates"}, {"measurement": "pKa for decreasing activity in pH-rate profile", "setting": "[4]", "result": "7.6 ± 0.2"}, {"measurement": "pKa (acidic NH proton)", "setting": "[5]", "result": "7.58 ± 0.03"}, {"measurement": "substrate activity with R39 DD-peptidase", "setting": "[6]", "result": "not substrates"}, {"measurement": "Km", "setting": "[7]", "result": "71 ± 10", "unit": "µM"}, {"measurement": "substrate activity with ampC β-lactamase", "setting": "[8]", "result": "good substrate"}]}, {"molecule": "O=C(NOC(=O)C(O)Cc1ccccc1)OCc1ccccc1", "note": "(stereo not shown) [Compound 8, N-(Benzyloxycarbonyl)-O-(2-hydroxy-3-phenylpropanoyl)hydroxylamine]", "values": [{"measurement": "Km", "setting": "[7]", "result": "340 ± 60", "unit": "µM"}]}, {"molecule": "O=C(O)[C@H]1/C(=C/CO)O[C@@H]2CC(=O)N21", "note": "[clavulanic acid, reference compound]", "values": [{"measurement": "spontaneous hydrolysis rate constant", "setting": "[1]; 85 μM in 25 mM MOPS buffer, monitored at 260 nm", "result": "8e-05", "unit": "s⁻¹"}]}, {"molecule": "O=[N+]([O-])c1ccc(O)cc1", "note": "[p-nitrophenol]", "values": [{"measurement": "pKa", "setting": "[9]", "result": 9.4}]}, {"molecule": "N-(Benzyloxycarbonyl)-O-(1-D-carboxy-ethoxycarbonyl)hydroxylamine [2 (R = CH2Ph, R′=Me)]", "values": [{"measurement": "enzyme activity against cephalothin with time after mixing", "setting": "[10]", "result": "initial loss of enzyme activity, measured against the good substrate, cephalothin, followed by a slower restoration of activity"}]}]}
